# Experimental data: ChEMBL document CHEMBL1135657, “Novel dual inhibitors of AChE and MAO derived from hydroxy aminoindan and phenethylamine as potential treatment for Alzheimer's disease” (J Med Chem, 2002)
# Assays:
# Acetylcholinesterase [1] = molecular target: T1, Acetylcholinesterase (Homo sapiens, UniProt P22303); test: In vitro inhibitory concentration against purified Acetylcholinesterase of human erythrocytes; value ranges from 2.8-27.5
# [2] = molecular target: T2, Amine oxidase [flavin-containing] B (Rattus norvegicus, UniProt P19643); test: In vitro inhibitory concentration against Monoamine oxidase B of rat brain homogenates; value ranges from 0.23-0.34; type: tissue-based
# T2 sequence (P19643 whole entry): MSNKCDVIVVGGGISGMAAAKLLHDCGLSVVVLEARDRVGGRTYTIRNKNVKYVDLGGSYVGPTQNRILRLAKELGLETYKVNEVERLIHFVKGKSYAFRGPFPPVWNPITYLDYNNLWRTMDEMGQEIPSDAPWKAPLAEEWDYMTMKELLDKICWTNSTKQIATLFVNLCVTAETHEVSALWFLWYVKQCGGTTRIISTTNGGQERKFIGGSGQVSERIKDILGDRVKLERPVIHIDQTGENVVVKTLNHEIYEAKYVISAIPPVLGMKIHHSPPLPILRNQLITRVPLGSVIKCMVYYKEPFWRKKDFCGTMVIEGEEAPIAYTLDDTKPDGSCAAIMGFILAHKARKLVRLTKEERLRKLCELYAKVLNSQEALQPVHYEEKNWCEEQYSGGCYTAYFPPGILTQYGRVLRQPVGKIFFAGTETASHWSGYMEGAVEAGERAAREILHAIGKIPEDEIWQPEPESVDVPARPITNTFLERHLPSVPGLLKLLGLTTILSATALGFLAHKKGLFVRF
# [3] = molecular target: T3, Amine oxidase [flavin-containing] A (Rattus norvegicus, UniProt P21396); test: In vitro inhibitory concentration against Monoamine oxidase A of rat brain homogenates; value ranges from 0.8-1.0; type: tissue-based
# T3 sequence (P21396 whole entry): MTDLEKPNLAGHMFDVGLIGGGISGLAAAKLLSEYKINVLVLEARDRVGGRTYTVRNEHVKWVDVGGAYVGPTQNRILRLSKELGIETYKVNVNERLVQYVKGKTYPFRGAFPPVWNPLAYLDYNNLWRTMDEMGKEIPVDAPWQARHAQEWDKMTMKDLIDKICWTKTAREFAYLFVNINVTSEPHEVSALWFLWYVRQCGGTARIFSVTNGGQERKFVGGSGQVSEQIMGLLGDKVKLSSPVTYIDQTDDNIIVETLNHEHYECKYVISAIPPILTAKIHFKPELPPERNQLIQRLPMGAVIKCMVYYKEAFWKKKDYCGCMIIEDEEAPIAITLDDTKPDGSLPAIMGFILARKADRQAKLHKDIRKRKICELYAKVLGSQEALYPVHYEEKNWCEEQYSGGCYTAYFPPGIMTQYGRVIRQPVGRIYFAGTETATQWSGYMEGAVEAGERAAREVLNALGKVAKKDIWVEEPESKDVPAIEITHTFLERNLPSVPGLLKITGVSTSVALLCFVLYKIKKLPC
# Acetylcholinesterase [4] = molecular target: T1, Acetylcholinesterase; test: In vitro inhibitory concentration against purified Acetylcholinesterase of human erythrocytes; value ranges from 4.6-25.8
# Butyrylcholinesterase [5] = molecular target: T4, Butyrylcholinesterase (Equus caballus, UniProt Q9N1N9); test: In vitro inhibitory concentration against Butyrylcholinesterase of horse serum; value ranges from 0.20-0.36
# How it was run: (§1)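 Ellman assay followed, with 200 µM butyrylthiocholine as substrate. Runs were in triplicate with four-point dose-response curves. IC50 and fiducial limits came from log concentration versus % inhibition.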
# [6] = molecular target: T3, Amine oxidase [flavin-containing] A; test: In vitro inhibitory concentration against Monoamine oxidase A of rat brain homogenates; value ranges from 6.3-7.7; type: tissue-based
# Acetylcholinesterase [7] = molecular target: T1, Acetylcholinesterase; test: In vitro inhibitory concentration against purified Acetylcholinesterase of human erythrocytes; value ranges from 0.32-0.98
# [8] = molecular target: T2, Amine oxidase [flavin-containing] B; test: In vitro inhibitory concentration against Monoamine oxidase B of rat brain homogenates; value ranges from 4.8-6.9; type: tissue-based
# Butyrylcholinesterase [9] = molecular target: T4, Butyrylcholinesterase; test: In vitro inhibitory concentration against Butyrylcholinesterase of horse serum; value ranges from 1.00-1.20; how it was run: as §1
# [10] = molecular target: T3, Amine oxidase [flavin-containing] A; test: In vitro inhibitory concentration against Monoamine oxidase A of rat brain homogenates; value ranges from 0.28-0.34; type: tissue-based
# Butyrylcholinesterase [11] = molecular target: T4, Butyrylcholinesterase; test: In vitro inhibitory concentration against Butyrylcholinesterase of horse serum; value ranges from 1.6-2.4; how it was run: as §1
# Acetylcholinesterase [12] = molecular target: T1, Acetylcholinesterase
# [13] = molecular target: T2, Amine oxidase [flavin-containing] B; test: In vitro inhibitory concentration against Monoamine oxidase B of rat brain homogenates; value ranges from 0.19-0.44; type: tissue-based
# How it was run: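 Rat brain homogenate (in 0.3 M sucrose) as enzyme source; compounds diluted 10⁻²M to 10⁻⁹M in 0.05 M phosphate buffer with 0.15 μM clorgyline; preincubated 60 min at 37 °C, then 10 μM ¹⁴C-phenylethylamine added for 20 min more; stopped with citric acid; metabolites extracted into toluene/ethyl acetate, scintillation counted; activity as % of control, tranylcypromine blank.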
# Butyrylcholinesterase [14] = molecular target: T4, Butyrylcholinesterase; test: In vitro inhibitory concentration against Butyrylcholinesterase of horse serum; value ranges from 1.19-6.10; how it was run: as §1
# Acetylcholinesterase [15] = molecular target: T1, Acetylcholinesterase; test: In vitro inhibitory concentration against purified Acetylcholinesterase of human erythrocytes; value ranges from 31.2-202
# Acetylcholinesterase [16] = molecular target: T1, Acetylcholinesterase; remark: listed apart in the source
# Butyrylcholinesterase [17] = molecular target: T4, Butyrylcholinesterase; test: In vitro inhibitory concentration against Butyrylcholinesterase of horse serum; value ranges from 29.6-110; how it was run: as §1
# Acetylcholinesterase [18] = molecular target: T1, Acetylcholinesterase; test: In vitro inhibitory concentration against purified Acetylcholinesterase of human erythrocytes; value ranges from 33.2-96.7
# Acetylcholinesterase [19] = molecular target: T1, Acetylcholinesterase; test: In vitro inhibitory concentration against purified Acetylcholinesterase of human erythrocytes; value ranges from 0.54-0.56
# Butyrylcholinesterase [20] = molecular target: T4, Butyrylcholinesterase
# Acetylcholinesterase [21] = molecular target: T1, Acetylcholinesterase; remark: listed apart in the source
# [22] = molecular target: T3, Amine oxidase [flavin-containing] A; test: In vitro inhibitory concentration against Monoamine oxidase A of rat brain homogenates; value ranges from 560-1000; type: tissue-based
# Butyrylcholinesterase [23] = molecular target: T4, Butyrylcholinesterase; remark: listed apart in the source
# [24] = molecular target: T2, Amine oxidase [flavin-containing] B; test: In vitro inhibitory concentration against Monoamine oxidase B of rat brain homogenates; value ranges from 200-1400; type: tissue-based
# [25] = molecular target: T2, Amine oxidase [flavin-containing] B; test: In vitro inhibitory concentration against Monoamine oxidase B of rat brain homogenates; value ranges from 360-470; type: tissue-based
# Butyrylcholinesterase [26] = molecular target: T4, Butyrylcholinesterase; test: In vitro inhibitory concentration against Butyrylcholinesterase of horse serum; value ranges from 6.3-52.4; how it was run: as §1
# Acetylcholinesterase [27] = molecular target: T1, Acetylcholinesterase; test: In vitro inhibitory concentration against purified Acetylcholinesterase of human erythrocytes; value ranges from 6.4-45.9
# [28] = molecular target: T3, Amine oxidase [flavin-containing] A; test: In vitro inhibitory concentration against Monoamine oxidase A of rat brain homogenates; value ranges from 170-340; type: tissue-based
# Butyrylcholinesterase [29] = molecular target: T4, Butyrylcholinesterase; test: In vitro inhibitory concentration against Butyrylcholinesterase of horse serum; value ranges from 5.02-12.2; how it was run: as §1
# Acetylcholinesterase [30] = molecular target: T1, Acetylcholinesterase; test: In vitro inhibitory concentration against purified Acetylcholinesterase of human erythrocytes; value ranges from 7.81-39.2
# [31] = Bimolecular rate constant for carbamoylation of ACHE; type: ADME
# How it was run: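 Human erythrocyte AChE preincubated with inhibitor at 37 °C in 0.1 M phosphate buffer, pH 7.4, under Ellman conditions with 200 µM […]. Pseudo-first-order rate constants (k_obs) for progressive inhibition were obtained at 4-5 inhibitor concentrations. The apparent bimolecular carbamylation constant k_i was calculated from these.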
# [32] = Pseudo-first order rate constant for carbamoylation of ACHE at 100 (uM) concentration; type: ADME
# How it was run: (§2)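 Human erythrocyte AChE, same Ellman conditions: 200 µM […], 60 min preincubation at 37 °C, 0.1 M phosphate pH 7.4. Progressive inhibition followed at 4-5 inhibitor concentrations. Pseudo-first-order k_obs (min⁻¹) derived per concentration; apparent bimolecular carbamylation constant k_i calculated from these.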
# [33] = molecular target: T3, Amine oxidase [flavin-containing] A; test: In vitro inhibitory concentration against Monoamine oxidase A of rat brain homogenates; value ranges from 315-465; type: tissue-based
# [34] = Pseudo-first order rate constant for carbamoylation of ACHE at 300 (uM) concentration; type: ADME; how it was run: as §2
# Acetylcholinesterase [35] = molecular target: T1, Acetylcholinesterase; test: In vitro inhibitory concentration against purified Acetylcholinesterase of human erythrocytes; value ranges from 42.5-45.9
# [36] = molecular target: T2, Amine oxidase [flavin-containing] B; test: In vitro inhibitory concentration against Monoamine oxidase B of rat brain homogenates; value ranges from 18-59; type: tissue-based
# [37] = Pseudo-first order rate constant for carbamoylation of ACHE at 50 (uM) concentration; type: ADME; how it was run: as §2
# [38] = Pseudo-first order rate constant for carbamoylation of ACHE at 400 (uM) concentration; type: ADME
# How it was run: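 Pseudo-first-order rate constants kobs measured at 4-5 inhibitor concentrations following Bar-On et al. Apparent bimolecular carbamylation constant ki calculated from these.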
# T1 sequence (P22303 whole entry): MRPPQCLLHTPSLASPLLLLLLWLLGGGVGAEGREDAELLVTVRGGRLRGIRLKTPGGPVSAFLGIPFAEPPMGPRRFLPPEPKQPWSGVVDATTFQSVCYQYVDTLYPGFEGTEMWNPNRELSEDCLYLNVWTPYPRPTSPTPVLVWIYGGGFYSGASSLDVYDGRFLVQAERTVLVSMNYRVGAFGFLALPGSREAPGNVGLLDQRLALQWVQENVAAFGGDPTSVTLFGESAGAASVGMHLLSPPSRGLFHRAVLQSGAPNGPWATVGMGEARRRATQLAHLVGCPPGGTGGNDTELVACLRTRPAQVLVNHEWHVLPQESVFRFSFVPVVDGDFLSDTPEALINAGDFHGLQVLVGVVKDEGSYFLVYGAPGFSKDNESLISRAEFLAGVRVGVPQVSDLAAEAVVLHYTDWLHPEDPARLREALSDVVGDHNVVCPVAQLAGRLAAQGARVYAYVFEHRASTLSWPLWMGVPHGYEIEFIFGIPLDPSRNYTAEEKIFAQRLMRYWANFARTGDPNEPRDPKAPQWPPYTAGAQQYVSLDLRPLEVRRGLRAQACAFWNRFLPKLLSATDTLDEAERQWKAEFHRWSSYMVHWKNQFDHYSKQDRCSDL
# T4 sequence (Q9N1N9 whole entry): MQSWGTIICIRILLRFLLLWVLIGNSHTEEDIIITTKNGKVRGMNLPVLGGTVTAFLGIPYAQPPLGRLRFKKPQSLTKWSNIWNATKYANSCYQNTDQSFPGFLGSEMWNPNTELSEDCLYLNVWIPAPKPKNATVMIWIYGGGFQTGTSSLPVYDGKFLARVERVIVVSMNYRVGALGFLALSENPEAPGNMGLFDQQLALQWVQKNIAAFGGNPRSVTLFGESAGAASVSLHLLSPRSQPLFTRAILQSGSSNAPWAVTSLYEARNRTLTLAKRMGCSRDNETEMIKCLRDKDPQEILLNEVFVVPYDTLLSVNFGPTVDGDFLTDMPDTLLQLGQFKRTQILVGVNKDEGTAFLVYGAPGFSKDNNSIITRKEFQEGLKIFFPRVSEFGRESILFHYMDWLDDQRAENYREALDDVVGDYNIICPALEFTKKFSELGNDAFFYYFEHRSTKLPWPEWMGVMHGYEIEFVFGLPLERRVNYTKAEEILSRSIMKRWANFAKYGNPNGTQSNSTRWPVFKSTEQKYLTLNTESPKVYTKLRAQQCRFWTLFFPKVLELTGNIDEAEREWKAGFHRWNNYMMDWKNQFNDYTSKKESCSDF
compound,measurement,setting,value
C#CCN(C)[C@@H](C)Cc1cccc(OC(=O)N(C)C2CCCCC2)c1,IC50,Acetylcholinesterase [1],6.3 µM
same,IC50,[2],0.28 µM
same,IC50,[3],1.1 µM
C#CCN[C@H]1CCc2ccc(OC(=O)N(C)CCCC)cc21,IC50,Acetylcholinesterase [4],9.3 µM
C#CC(C)NCCc1cccc(OC(=O)N(C)CC)c1 (stereo not drawn),IC50,Butyrylcholinesterase [5],0.24 µM
C#CCNC(C)Cc1cccc(OC(=O)N(C)C)c1 (stereo not drawn),IC50,[6],6.9 µM
same,IC50,Acetylcholinesterase [7],0.54 µM
same,IC50,[8],5.7 µM
same,IC50,Butyrylcholinesterase [9],1.09 µM
C#CCN[C@@H]1CCc2ccc(O)cc21,IC50,[10],0.3 µM
C#CCNCCc1cccc(OC(=O)N(C)CCC)c1,IC50,Butyrylcholinesterase [11],1.9 µM
same,IC50,Acetylcholinesterase [12],15.4 µM
same,IC50,[13],0.29 µM
C#CCNC1CCc2ccc(OC(=O)N(CC)CCCC)cc21 (stereo not drawn),IC50,Butyrylcholinesterase [14],3.03 µM
same,IC50,Acetylcholinesterase [15],72.4 µM
C#CCNC1CCc2ccc(OC(=O)N(C)CCCC)cc21 (stereo not drawn),IC50,Acetylcholinesterase [16],11.3 µM
same,IC50,Butyrylcholinesterase [17],53.7 µM
C#CCNC1CCc2cccc(OC(=O)N(C)CCC)c21 (stereo not drawn),IC50,Acetylcholinesterase [18],45.8 µM
C#CCNC1CCc2ccc(OC(=O)N(C)c3ccccc3)cc21 (stereo not drawn),IC50,Acetylcholinesterase [19],0.55 µM
same,IC50,Butyrylcholinesterase [20],16.6 µM
C#CCNC1CCc2c(Cl)cc(OC(=O)N(C)CC)cc21 (stereo not drawn),IC50,Acetylcholinesterase [21],25.5 µM
C#CCNC1CCc2ccc(OC(=O)N(C)C)cc21 (stereo not drawn),IC50,[22],750 µM
same,IC50,Butyrylcholinesterase [23],2.07 µM
same,IC50,[24],530 µM
C#CCNC1CCc2ccc(OC(=O)N(C)CCC)cc21 (stereo not drawn),IC50,[25],410 µM
same,IC50,Butyrylcholinesterase [26],14.8 µM
same,IC50,Acetylcholinesterase [27],14.6 µM
same,IC50,[28],240 µM
C#CCNC1CCc2ccc(OC(=O)N(C)CCCCCC)cc21 (stereo not drawn),IC50,Butyrylcholinesterase [29],7.5 µM
same,IC50,Acetylcholinesterase [30],15.7 µM
C#CCNC1CCc2c(Cl)cc(OC(=O)N(C)CCC)cc21.Cl (stereo not drawn),Bimolecular carbamoylation rate constant (ki),[31],0.983 M⁻¹ s⁻¹
same,K obs,[32],22 min⁻¹
same,IC50,[33],375 µM
same,K obs,[34],34 min⁻¹
same,IC50,Acetylcholinesterase [35],43.9 µM
same,IC50,[36],32 µM
same,K obs,[37],17 min⁻¹
same,K obs,[38],38 min⁻¹
